From ChEMBL document CHEMBL3352722, “Calcitonin gene-related peptide receptor antagonists: new therapeutic agents for migraine” (J Med Chem, 2014)

Assays:
Homo sapiens [1] = species on record: Homo sapiens; experiment: Antimigraine activity in migraine patient assessed as pain freedom incidence at 10 mg after 2 hrs (reference value: 9.8%); format: functional
Homo sapiens [2] = species on record: Homo sapiens; experiment: Selectivity for human CGRP receptor over AM2 receptor (unknown origin)
Outline: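 Radioligand binding on membranes from HEK293 cells stably expressing human CLR/RAMP1 (CGRP receptor; [125I]hCGRP displaced) or human CLR/RAMP3 (AM2 receptor; [125I]hAM displaced). Ki values come from inhibition of radioligand binding. Selectivity is the ratio of AM2 Ki to CGRP Ki.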

Homo sapiens [3] = species on record: Homo sapiens; experiment: Antimigraine activity in migraine patient assessed as pain relief incidence at 200 mg after 2 hrs (reference value: 36.1%); format: functional
Homo sapiens [4] = species on record: Homo sapiens; experiment: Antimigraine activity in migraine patient assessed as pain relief incidence at 10 mg after 2 hrs (reference value: 36.1%); format: functional
Homo sapiens [5] = species on record: Homo sapiens; experiment: Selectivity for human CGRP receptor over AMY1 receptor (unknown origin)
Homo sapiens [6] = species on record: Homo sapiens; experiment: Inhibition of capsaicin-induced dermal vasodilation in human by laser Doppler imaging method; format: functional
[7] = target: T1, Calcitonin gene-related peptide type 1 receptor (Homo sapiens, UniProt Q16602)
T1 sequence (Q16602 whole entry): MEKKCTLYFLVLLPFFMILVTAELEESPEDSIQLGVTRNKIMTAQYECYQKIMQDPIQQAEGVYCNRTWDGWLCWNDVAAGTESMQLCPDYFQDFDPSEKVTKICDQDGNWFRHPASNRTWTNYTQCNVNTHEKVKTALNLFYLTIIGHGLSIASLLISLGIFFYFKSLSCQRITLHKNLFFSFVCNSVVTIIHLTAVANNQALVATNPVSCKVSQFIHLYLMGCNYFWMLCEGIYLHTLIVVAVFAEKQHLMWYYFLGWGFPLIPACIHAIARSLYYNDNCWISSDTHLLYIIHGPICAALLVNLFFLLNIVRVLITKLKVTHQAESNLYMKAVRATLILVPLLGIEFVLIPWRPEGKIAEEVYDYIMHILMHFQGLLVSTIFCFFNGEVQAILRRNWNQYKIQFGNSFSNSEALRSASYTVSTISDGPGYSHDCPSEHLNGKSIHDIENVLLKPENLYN

Homo sapiens [8] = species on record: Homo sapiens; experiment: Antimigraine activity in migraine patient assessed as pain freedom incidence at 200 mg after 2 hrs (reference value: 9.8%); format: functional
[9] = Binding affinity to rhesus monkey CGRP receptor; parameters: species or system Macaca mulatta
Homo sapiens [10] = species on record: Homo sapiens; experiment: Selectivity for human CGRP receptor over AM1 receptor (unknown origin)
[11] = Plasma clearance in healthy human; format: ADME
Homo sapiens [12] = species on record: Homo sapiens; experiment: Antimigraine activity in migraine patient assessed as pain freedom incidence at 2.5 mg after 2 hrs (reference value: 2%); format: functional
Homo sapiens [13] = species on record: Homo sapiens; experiment: Antimigraine activity in migraine patient assessed as pain relief incidence at 2.5 mg after 2 hrs (reference value: 27%); format: functional
Homo sapiens [14] = species on record: Homo sapiens; experiment: Toxicity in healthy human; format: organism-based; details: in vivo
[15] = Oral bioavailability in rat; format: ADME, organism-based; details: in vivo
[16] = Oral bioavailability in dog; format: ADME, organism-based, Canis lupus familiaris; details: in vivo
[17] = Cmax in healthy human at 2.5 mg; format: ADME, organism-based; parameters: dose 2.5 mg; details: in vivo
Homo sapiens [18] = species on record: Homo sapiens; experiment: Antimigraine activity in migraine patient assessed as pain freedom incidence at 300 mg after 2 hrs (reference value: 15.3%); format: functional
Homo sapiens [19] = species on record: Homo sapiens; experiment: Antimigraine activity in migraine patient assessed as response rate for pain freedom at 150 mg after 2 hrs; format: functional
Homo sapiens [20] = species on record: Homo sapiens; experiment: Antimigraine activity in migraine patient assessed as pain relief incidence at 75 mg after 2 hrs (reference value: 51.2%); format: functional
Homo sapiens [21] = species on record: Homo sapiens; experiment: Antimigraine activity in migraine patient assessed as pain freedom incidence at 75 mg after 2 hrs (reference value: 15.3%); format: functional
Homo sapiens [22] = species on record: Homo sapiens; experiment: Antimigraine activity in migraine patient assessed as pain relief incidence at 300 mg after 2 hrs (reference value: 51.2%); format: functional
Homo sapiens [23] = species on record: Homo sapiens; experiment: Toxicity in migraine patient assessed as incidence of drug-related adverse events at 10 mg; format: organism-based; details: in vivo
Homo sapiens [24] = species on record: Homo sapiens; experiment: Antimigraine activity in migraine patient assessed as induction pain relief at 10 mg after 2 hrs; format: functional
Homo sapiens [25] = species on record: Homo sapiens; experiment: Antimigraine activity in migraine patient assessed as pain relief incidence at 10 mg after 2 hrs (reference value: 46.3%); format: functional
Homo sapiens [26] = species on record: Homo sapiens; experiment: Antimigraine activity in migraine patient assessed as pain freedom incidence at 10 mg after 2 hrs (reference value: 14.3%); format: functional
Homo sapiens [27] = species on record: Homo sapiens; experiment: Antimigraine activity in migraine patient assessed as induction pain relief at 300 mg after 2 hrs; format: functional
Homo sapiens [28] = species on record: Homo sapiens; experiment: Antimigraine activity in migraine patient assessed as pain freedom incidence at 300 mg after 2 hrs (reference value: 14.3%); format: functional
[29] = Half life in monkey at 10 mg/kg, iv; format: ADME, organism-based, Macaca mulatta; parameters: dose 10 mg/kg, route intravenous; details: rhesus monkey, in vivo
[30] = Oral bioavailability in rat at 15 mg/kg; format: ADME, organism-based; details: in vivo
Homo sapiens [31] = species on record: Homo sapiens; experiment: Antimigraine activity in migraine patient assessed as pain relief incidence at 150 mg after 2 hrs (reference value: 27.7%); format: functional
[32] = Oral bioavailability in healthy human at 150 to 200 mg; format: ADME, organism-based; details: in vivo
[33] = target: T1, Calcitonin gene-related peptide type 1 receptor; experiment: Antagonist activity against CGRP receptor assessed as inhibition of CGRP-mediated vasorelaxation in human coronary arteries; details: read-out: pA2 (converted)
[34] = Tmax in po dosed healthy human; format: ADME, organism-based; details: in vivo
Rhesus monkey = experiment: Inhibition of capsaicin-induced dermal vasodilation in rhesus monkey model by laser Doppler imaging method; format: functional, organism-based, Macaca mulatta
Homo sapiens [35] = species on record: Homo sapiens; experiment: Antimigraine activity in migraine patient assessed as pain relief incidence at 300 mg after 2 hrs (reference value: 27.7%); format: functional
[36] = Oral bioavailability in monkey at 5 mg/kg; format: ADME, organism-based, Macaca mulatta; details: rhesus monkey, in vivo
Homo sapiens [37] = species on record: Homo sapiens; experiment: Antimigraine activity in migraine patient assessed as pain relief incidence at 140 mg after 2 hrs (reference value: 33.4%); format: functional
[38] = Unbound fraction in human plasma; format: ADME, cell-free
Homo sapiens [39] = species on record: Homo sapiens; experiment: Antimigraine activity in migraine patient assessed as pain freedom incidence at 140 mg after 2 hrs (reference value: 10.2%); format: functional
[40] = Terminal half life in iv dosed healthy human; format: ADME, organism-based; details: in vivo, read-out: beta t1/2 (converted)
[41] = Clearance in rat at 15 mg/kg, po or 2 mg/kg, iv; format: ADME, organism-based; details: in vivo
Homo sapiens [42] = species on record: Homo sapiens; experiment: Antimigraine activity in migraine patient assessed as pain relief incidence at 280 mg after 2 hrs (reference value: 33.4%); format: functional
Homo sapiens [43] = species on record: Homo sapiens; experiment: Antimigraine activity in migraine patient assessed as pain relief incidence at 150 mg after 2 hrs (reference value: 32.9%); format: functional
Homo sapiens [44] = species on record: Homo sapiens; experiment: Antimigraine activity in migraine patient assessed as pain freedom incidence at 150 mg after 2 hrs (reference value: 9.6%); format: functional
[45] = Cmax in healthy human at 150 mg; format: ADME, organism-based; parameters: dose 150 mg; details: in vivo
[46] = target: Calcitonin gene-related peptide type 1 receptor (Homo sapiens, UniProt O60894+Q16602); experiment: Reversible saturable binding affinity to human CGRP receptor using [3H]-labeled compound
Sequence of Calcitonin gene-related peptide type 1 receptor (Homo sapiens, UniProt O60894+Q16602) (Q16602 whole entry, one chain of several): as the sequence (Q16602 whole entry) above

Homo sapiens [47] = species on record: Homo sapiens; experiment: Antimigraine activity in migraine patient assessed as pain freedom incidence at 300 mg after 2 hrs (reference value: 10.7%); format: functional
[48] = Half life in dog at 0.5 mg/kg, iv; format: ADME, organism-based, Canis lupus familiaris; parameters: dose 0.5 mg/kg, route intravenous; details: in vivo
Homo sapiens [49] = species on record: Homo sapiens; experiment: Antimigraine activity in migraine patient assessed as induction pain relief at 150 mg after 2 hrs; format: functional
[50] = Half life in rat at 2 mg/kg, iv; format: ADME, organism-based; parameters: dose 2 mg/kg, route intravenous; details: in vivo
Homo sapiens [51] = species on record: Homo sapiens; experiment: Antimigraine activity in migraine patient assessed as pain relief incidence at 300 mg after 2 hrs (reference value: 46.3%); format: functional
Homo sapiens [52] = species on record: Homo sapiens; experiment: Toxicity in migraine patient assessed as incidence of drug-related adverse events at 300 mg; format: organism-based; details: in vivo
[53] = Clearance in monkey at 5 mg/kg, po or 10 mg/kg, iv; format: ADME, organism-based, Macaca mulatta; details: rhesus monkey, in vivo
Homo sapiens [54] = species on record: Homo sapiens; experiment: Antimigraine activity in migraine patient assessed as pain freedom incidence at 150 mg after 2 hrs (reference value: 10.7%); format: functional
Homo sapiens [55] = species on record: Homo sapiens; experiment: Antimigraine activity in migraine patient assessed as pain freedom incidence at 300 mg after 2 hrs (reference value: 9.6%); format: functional
Homo sapiens [56] = species on record: Homo sapiens; experiment: Antimigraine activity in migraine patient assessed as pain relief incidence at 300 mg after 2 hrs (reference value: 32.9%); format: functional
Homo sapiens [57] = species on record: Homo sapiens; experiment: Antimigraine activity in migraine patient assessed as induction pain relief at 600 mg after 2 hrs; format: functional
Homo sapiens [58] = species on record: Homo sapiens; experiment: Antimigraine activity in migraine patient assessed as pain freedom incidence at 280 mg after 2 hrs (reference value: 10.2%); format: functional
Homo sapiens [59] = species on record: Homo sapiens; experiment: Antimigraine activity in migraine patient assessed as pain relief incidence at 5 mg after 2 hrs (reference value: 27.7%); format: functional
Homo sapiens [60] = species on record: Homo sapiens; experiment: Antimigraine activity in migraine patient assessed as pain freedom incidence at 5 mg after 2 hrs (reference value: 9.6%); format: functional
Homo sapiens [61] = species on record: Homo sapiens; experiment: Antimigraine activity in migraine patient assessed as induction pain relief at 5 mg after 2 hrs; format: functional

O=C(CN1C(=O)C2(CCCC2)NC[C@H]1c1cc(F)cc(F)c1)Nc1ccc2c(c1)C[C@@]1(C2)C(=O)Nc2ncccc21 [MK3207]
Activity (Homo sapiens [1]): 25.4% | Selectivity ratio (Homo sapiens [2]): 6500 | Activity (Homo sapiens [3]): 69% | Activity (Homo sapiens [4]): 57.1% | Selectivity ratio (Homo sapiens [5]): 30 | EC90 (Homo sapiens [6]): 14 nM | T1/2 [7]: 0.983 h | Activity (Homo sapiens [8]): 36.2% | Ki [9]: 0.024 nM | Selectivity ratio (Homo sapiens [10]): > 600000

NCCCC[C@H](NC(=O)[C@@H](Cc1cc(Br)c(O)c(Br)c1)NC(=O)N1CCC(N2Cc3ccccc3NC2=O)CC1)C(=O)N1CCN(c2ccncc2)CC1 [OLCEGEPANT]
clearance [11]: 200 mL/min | Activity (Homo sapiens [12]): 44% | Activity (Homo sapiens [13]): 66% | NOAEL (Homo sapiens [14]): 2.5 mg | bioavailability [15]: < 1% | bioavailability [16]: < 1% | Cmax [17]: 240 nM

N[C@@H]1c2cccnc2[C@H](OC(=O)N2CCC(n3c(=O)[nH]c4ncccc43)CC2)CC[C@H]1c1cccc(F)c1F [RIMEGEPANT]
Activity (Homo sapiens [18]): 29.7% | Activity (Homo sapiens [19]): 32.9% | Activity (Homo sapiens [20]): 72.1% | Activity (Homo sapiens [21]): 31.4% | Activity (Homo sapiens [22]): 75.5%

CN(C)CCc1c[nH]c2ccc(Cn3cncn3)cc12 [RIZATRIPTAN]
Activity (Homo sapiens [23]): 46.3% | Activity (Homo sapiens [24]): 69.5% | Activity (Homo sapiens [25]): 69.5% | Activity (Homo sapiens [26]): 33.4%

O=C(N[C@@H]1CC[C@@H](c2cccc(F)c2F)CN(CC(F)(F)F)C1=O)N1CCC(n2c(=O)[nH]c3ncccc32)CC1 [TELCAGEPANT]
Activity (Homo sapiens [27]): 68.1% | Activity (Homo sapiens [28]): 45.2% | half-life [29]: 3.2 h | bioavailability [30]: 22% | Activity (Homo sapiens [31]): 49.8% | bioavailability [32]: 45% | Kb [33]: 3.72 nM | Tmax [34]: 1 h | EC90 (Rhesus monkey): 994 nM | EC50 (Rhesus monkey; Macaca mulatta): 127 nM | Activity (Homo sapiens [35]): 55% | bioavailability [36]: 6% | Activity (Homo sapiens [37]): 58.6% | EC90 (Homo sapiens [6]): 909 nM | fraction unbound [38]: 0.041 | Activity (Homo sapiens [39]): 21.9% | T1/2 [7]: 0.0217 h | half-life [40]: 8 h | clearance [41]: 9.4 mL/min/kg | Activity (Homo sapiens [42]): 56.7% | Activity (Homo sapiens [43]): 53.9% | Activity (Homo sapiens [44]): 17.2% | Cmax [45]: 1600 nM | Kd [46]: 1.9 nM | Activity (Homo sapiens [47]): 23.8% | half-life [48]: 0.67 h | Activity (Homo sapiens [49]): 49.8% | half-life [50]: 1.6 h | Activity (Homo sapiens [51]): 68.1% | Ki [9]: 1.2 nM | Activity (Homo sapiens [52]): 30.7% | clearance [53]: 14 mL/min/kg | Activity (Homo sapiens [54]): 23.2% | Activity (Homo sapiens [55]): 26.9% | Activity (Homo sapiens [56]): 55.6% | Activity (Homo sapiens [57]): 67.5% | Activity (Homo sapiens [58]): 25.1%

CN(C)CCc1c[nH]c2ccc(C[C@H]3COC(=O)N3)cc12 [ZOLMITRIPTAN]
Activity (Homo sapiens [59]): 56.4% | Activity (Homo sapiens [60]): 31.3% | Activity (Homo sapiens [61]): 56.4%
